# Data published in PubChem BioAssay.
# Activity calls are given as the source filed them.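 The calls were made as follows, unless noted: active = viability loss from added drug above about 55%, and viability with drug at most 40%, in both replicates (limit read from the data, passing the limit was not always enough); inconclusive = both conditions met in only one replicate; inactive = neither replicate meets both conditions.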
# Legend:
# [1] = reducers of endogenous Her2 protein level, primary screen, SKBR3 breast tumor cells, AlphaScreen, ATP viability (AID 461;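 active = Her2 level under about 52% in both replicate screens, with viability over 70% of control, limit read from the data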;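 as to Her2 level: lower value means less Her2 protein in the cells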;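 as to viability: percent of carrier control wells set as 100% viability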); conditions: 18-24 h, measured here: SKBR3 viability, ATP luminescence, at 10 µM
# [2] = molecular target: Receptor tyrosine-protein kinase erbB-2 (Homo sapiens) (UniProt P04626); test: as above; conditions: 18-24 h, at 10 µM, stronger effect = lower value
# [3] = SK-BR-3 cell growth inhibitors, pilot screen, 24 h, human (AID 572;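 active = viability at or below 10% of carrier control in both of two separate runs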;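 also: compound exposure lasted between 18 and 24 h rather than exactly 24 h; 100% = carrier-treated control wells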); conditions: SK-BR-3 viability, CellTiter-Glo luminescence, at 10 µM, stronger effect = lower value
# [4] = HUVEC growth inhibition – cell-based, human, primary screen (AID 575;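 active = viability at or below 30% in both replicate assays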;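 also: 100% = median of untreated cell wells with 0.1% DMSO on each plate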); conditions: HUVEC proliferation, CellTiter-Glo luminescence, 72 h; at 10 µM; stronger effect = lower value
# Summary of the method: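 Timing: 72 h treatment at 37 °C; material: HUVEC primary cells; technique: CellTiter-Glo luminescence measuring cellular ATP; controls: vehicle and MePR control wells; measure: percent of median DMSO-control luminescence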
# [5] = reversal of MRP1-mediated doxorubicin resistance, pilot screen, H69AR cells, doxorubicin co-treatment (AID 601); conditions: CellTiter-Glo, 72 h, at 10 µM; for differential viability (reversal): stronger effect = higher value
# [6] = 384-well plate pilot, post-Golgi transport modulator project, inhibition of yeast transport mutant growth (AID 636; in the data active = inhibition above about 31%); conditions: absorbance 615 nm, about 18 h, stronger effect = higher value
# [7] = growth suppression of yeast trafficking mutant, preliminary HTS, modulators of trafficking downstream of Golgi apparatus project, 1536-format plate, OD 615 nm (AID 637; in the data active = inhibition above about 30%); conditions: yeast transport mutant growth, absorbance 615 nm, 18 h; stronger effect = higher value
# [8] = growth inhibitors of H69AR lung tumor, primary screen, human, duplicate replicates (AID 580;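 active = viability at or under a set limit in both replicates, limit being median viability minus 3 SD, cut at about 48% in these data, passing the limit was not always enough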;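 also: 100% = mean luminescence of untreated wells and 0% = no signal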); conditions: H69AR lung tumor cells viability, ATP luminescence, 72 h; at 10 µM; stronger effect = lower value
# [9] = H69AR cells + 2 uM doxorubicin, measured here: viability with 2 uM doxorubicin, stronger effect = lower value
# [10] = H69AR cells, compound alone cytotoxicity
# Sequence of Receptor tyrosine-protein kinase erbB-2 (Homo sapiens) (P04626 whole entry, looked up): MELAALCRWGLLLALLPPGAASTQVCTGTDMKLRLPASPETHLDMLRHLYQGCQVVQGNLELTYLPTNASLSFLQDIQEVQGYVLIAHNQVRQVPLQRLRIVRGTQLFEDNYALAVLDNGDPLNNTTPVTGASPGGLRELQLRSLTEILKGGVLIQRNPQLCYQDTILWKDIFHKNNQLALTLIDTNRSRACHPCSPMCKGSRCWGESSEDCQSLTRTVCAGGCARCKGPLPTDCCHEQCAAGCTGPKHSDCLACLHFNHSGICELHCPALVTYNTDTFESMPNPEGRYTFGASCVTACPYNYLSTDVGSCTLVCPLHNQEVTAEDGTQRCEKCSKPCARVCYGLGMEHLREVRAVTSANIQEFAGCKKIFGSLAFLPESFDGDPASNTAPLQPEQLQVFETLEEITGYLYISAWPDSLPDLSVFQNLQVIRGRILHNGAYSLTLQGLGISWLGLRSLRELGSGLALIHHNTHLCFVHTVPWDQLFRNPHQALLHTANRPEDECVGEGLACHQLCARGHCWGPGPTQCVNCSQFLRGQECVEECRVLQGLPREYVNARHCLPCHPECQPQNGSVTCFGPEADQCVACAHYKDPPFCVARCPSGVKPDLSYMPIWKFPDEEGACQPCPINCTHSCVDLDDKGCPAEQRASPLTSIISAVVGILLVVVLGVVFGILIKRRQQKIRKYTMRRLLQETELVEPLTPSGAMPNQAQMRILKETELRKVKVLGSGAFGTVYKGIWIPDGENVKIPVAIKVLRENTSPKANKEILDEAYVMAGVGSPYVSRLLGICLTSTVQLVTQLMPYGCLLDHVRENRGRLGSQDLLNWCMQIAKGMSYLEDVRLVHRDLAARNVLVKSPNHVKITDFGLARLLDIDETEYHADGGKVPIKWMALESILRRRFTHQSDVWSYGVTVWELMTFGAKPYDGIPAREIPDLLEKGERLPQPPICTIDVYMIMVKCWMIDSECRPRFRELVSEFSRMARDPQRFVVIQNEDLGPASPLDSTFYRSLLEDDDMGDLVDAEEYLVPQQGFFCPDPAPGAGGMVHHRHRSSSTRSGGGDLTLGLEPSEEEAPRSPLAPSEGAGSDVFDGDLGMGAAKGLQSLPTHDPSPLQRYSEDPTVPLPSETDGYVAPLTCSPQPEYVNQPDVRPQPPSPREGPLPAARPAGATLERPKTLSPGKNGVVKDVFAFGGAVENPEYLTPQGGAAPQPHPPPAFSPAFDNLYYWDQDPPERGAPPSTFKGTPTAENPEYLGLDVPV
SMILES,viability [1] [%],Her2 level [2],viability [3],viability [4],differential viability (reversal) ([5]; H69AR cells + 2 uM doxorubicin),"viability [5, 9] [%]","viability [5, 10] [%]",inhibition [6],inhibition [7],viability [8]
Cc1c(C(=O)NC2CCCc3ccccc32)oc2ccc(S(=O)(=O)N3CCOCC3)cc12 (configuration not stated),94.5,89.5% (inactive),94.5% (inactive),84.9% (inactive),1.53% (inactive),50.7,52.2,-2% (inactive),1.29% (inactive),–
COc1ccc(-c2n[nH]c(C)c2-c2ccc(Cl)cc2)c(O)c1OC,83.5,109% (inactive),83.5% (inactive),–,-10.6% (inactive),33.8,23.2,-0.92% (inactive),4.26% (inactive),23.2% (active)
CCOC(=O)c1cc2sc(C)cc2n1CC(=O)NCc1ccc(F)cc1,65,73% (inactive),65% (inactive),–,17.1% (inactive),52.3,69.4,-6.32% (inactive),-3% (inactive),69.4% (inactive)
CCCOc1ccccc1C1CC(=O)Nc2cc3c(cc21)OCCO3 (configuration not stated),84,67% (inactive),84% (inactive),–,-39.2% (inactive),73.5,34.3,-4.93% (inactive),-2.3% (inactive),34.3% (active)
CC(C)C[C@H]1C(=O)N2CCC[C@H]2[C@]2(O)O[C@](NC(=O)[C@@H]3C=C4c5cccc6[nH]c(Br)c(c56)CC4N(C)C3)(C(C)C)C(=O)N12 (some centres not stated),138,71% (inactive),138% (inactive),–,11.8% (inactive),72.4,84.2,–,–,84.2% (inactive)
CCOC(=O)c1ccccc1NC(=O)c1c(O)c2ccccc2n(CC)c1=O,89,90% (inactive),89% (inactive),–,-11.1% (inactive),82.3,71.3,-6.85% (inactive),0.16% (inactive),71.3% (inactive)
CCOC(=O)c1cnn(-c2sc(C(=O)OCC)c(C)c2C(=O)OCC)c1N,95,93.5% (inactive),95% (inactive),–,-25.8% (inactive),41.6,15.8,0.27% (inactive),-4.6% (inactive),15.8% (active)
CSc1nc(N2CCOCC2)c2c(c1C#N)CCCCC2,112,96% (inactive),112% (inactive),–,12.9% (inactive),73.9,86.8,0.79% (inactive),17.9% (inactive),86.8% (inactive)
CCC1CCc2c(sc3ncnc(N4CCOCC4)c23)C1 (configuration not stated),89.5,87% (inactive),89.5% (inactive),–,-14.3% (inactive),104,89.3,-5.14% (inactive),-0.16% (inactive),89.3% (inactive)
Cn1c(Cc2ccccc2)nnc1SCC(=O)c1ccc(Br)s1,97.5,83.5% (inactive),97.5% (inactive),81.4% (inactive),-4.43% (inactive),53.9,49.4,-2.08% (inactive),-5.4% (inactive),–
ON=C1/C(=N\O)CC2(C/C1=N/O)OCCO2,89,113% (inactive),89% (inactive),–,-0.75% (inactive),87.7,86.9,-8.27% (inactive),-2.1% (inactive),86.9% (inactive)
CC1CCc2nc(NC(=O)CN3CCN(Cc4ccc5c(c4)OCO5)CC3)sc2C1 (configuration not stated),90.5,77.5% (inactive),90.5% (inactive),–,14.3% (inactive),73.5,87.8,-0.66% (inactive),2.1% (inactive),87.8% (inactive)
c1ccc2c(-c3nc(C4CCCCC4)no3)cc(-c3ccncc3)nc2c1,72.5,69% (inactive),72.5% (inactive),66.6% (inactive),-5.85% (inactive),49.4,43.6,45.3% (active),8.23% (inactive),–
Cc1ccccc1OCC(O)CN (configuration not stated),74,90% (inactive),74% (inactive),15.3% (active),-5.69% (inactive),25,19.3,3.64% (inactive),-6.03% (inactive),–
Cc1ccc2nc(NC(=O)C3CCN(S(=O)(=O)c4cccc5nsnc45)CC3)sc2c1,85.5,63.5% (inactive),85.5% (inactive),42.8% (inactive),-10.7% (inactive),76.5,65.8,-5.07% (inactive),10.3% (inactive),–
Cc1[nH]nc(N=CC2=C(O)CC(C)(C)CC2=O)c1-c1ccc(Cl)cc1,94.5,94.5% (inactive),94.5% (inactive),79.4% (inactive),1.14% (inactive),38.9,40.1,6.8% (inactive),6.83% (inactive),–
CCOC(=O)c1sc(NC(=O)c2c(C)nn(Cc3ccccc3)c2C)cc1C,82.5,90.5% (inactive),82.5% (inactive),44.6% (inactive),-8.76% (inactive),46.8,38.1,-10% (inactive),-4.92% (inactive),–
O=S(=O)(Nc1ccc2c(c1)OCO2)c1ccc(Br)s1,92,79% (inactive),92% (inactive),–,0.44% (inactive),96.3,96.8,-4.47% (inactive),-10.7% (inactive),96.8% (inactive)
N#C/C(=C(/O)COC(=O)CCC1CCCCC1)c1nc2ccccc2[nH]1,126,31% (active),126% (inactive),–,-9.79% (inactive),47.9,38.1,-4.8% (inactive),2.3% (inactive),38.1% (active)
COc1cccc(-c2nnc3sc(C4CCCCC4)nn23)c1,83,53.5% (active),83% (inactive),–,29.9% (inactive),33.5,63.4,-1.58% (inactive),11% (inactive),63.4% (inactive)
COc1ccc(Cn2nnnc2C(c2cccnc2)N2CCN(c3ccc(O)cc3)CC2)cc1 (configuration not stated),99.5,89.5% (inactive),99.5% (inactive),–,-10.7% (inactive),93.2,82.5,-6.4% (inactive),4.19% (inactive),82.5% (inactive)
CCOC(=O)/C=C(\C)Sc1cc(=O)oc2ccccc12,94.5,47.5% (active),94.5% (inactive),–,2.37% (inactive),3.73,6.09,-0.92% (inactive),1.45% (inactive),6.09% (active)
Cc1cccc(Nc2ncc3c(n2)CC(c2ccco2)CC3=O)c1 (configuration not stated),81.5,83% (inactive),81.5% (inactive),–,-2.41% (inactive),77.9,75.5,0.26% (inactive),4.17% (inactive),75.5% (inactive)
CCOc1ccc2nc(NC(=O)CSc3nc4ccccc4c(=O)n3Cc3ccco3)sc2c1,82.5,84% (inactive),82.5% (inactive),–,-0.105% (inactive),45.4,45.2,-5.95% (inactive),-1.97% (inactive),45.2% (active)
Cc1cc(O)c(-c2cc(C(=O)Nc3ccc(S(=O)(=O)N4CCOCC4)cc3)[nH]n2)cc1C,120,41% (active),120% (inactive),–,-21.6% (inactive),59.2,37.6,-5.14% (inactive),-5.08% (inactive),37.6% (active)
Cc1nc2cc(N3CCCCC3)c(NC(=O)c3cccnc3)cc2c(=O)n1Cc1ccccc1,64,67.5% (inactive),64% (inactive),–,6.91% (inactive),22,28.9,2.11% (inactive),-8.33% (inactive),28.9% (active)
